Among the data in ChEMBL document CHEMBL1126030, “Synthesis and antiviral activity of a series of HIV-1 protease inhibitors with functionality tethered to the P1 or P1' phenyl substituents: X-ray crystal structure assisted design” (J Med Chem, 1992) are I/C, CIC and IC50 values, retold here.

In experiment [1] the target is Human immunodeficiency virus type 1 protease (Human immunodeficiency virus 1) (UniProt Q72874). In words: Ratio of inhibitory activity on HIV-1 protease (IC50) to antiviral activity against HIV-1 in human H9 T-lymphoid cell-ELISA assay(CIC). In kind it is functional, cell-based. Summed up:
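Ratio of enzyme IC50 against HIV-1 protease to CIC. CIC is the minimum cell culture inhibitory concentration that prevents spread of HIV-1 infection in human H9 T-lymphoid cells, read out by p24 ELISA.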
In general terms: In an ELISA, binding on a coated surface is turned into a signal by an enzyme label.

For experiment [2], the system named is H9. In words: In vitro anti viral activity against HIV-1 in human H9 T-lymphoid cell culture by fixed cell immunofluorescence assay. Type of experiment: functional. In a few lines: (§1)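 Read-out is the minimum cell culture inhibitory concentration (CIC), the lowest concentration that fully prevents spread of viral infection in the human cell culture. Spread is scored by fixed-cell immunofluorescence or by p24 ELISA.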

Experiment [3] has as its target T1, Human immunodeficiency virus type 1 protease (Human immunodeficiency virus 1, UniProt Q72874). In words: (§2) In vitro enzyme inhibitory activity against HIV-1 protease.
Experiment [4] relates to MT4. The experiment is described as follows: In vitro anti viral activity against HIV-1(MN) in MT-4 T-lymphoid cell culture by fixed cell immunofluorescence assay. Type of experiment: functional, Homo sapiens. In a few lines: as §1
For experiment [5], the species on record is Homo sapiens. In words: In vitro anti viral activity against HIV-1(IIIb) in peripheral blood lymphocytes by fixed cell immunofluorescence assay. In kind it is functional. In a few lines:
as §1

The species named for experiment [6] is Homo sapiens. The experiment is described as follows: In vitro anti viral activity against HIV-1(IIIb) in peripheral blood lymphocytes by p-24-ELISA assay. Type of experiment: functional. Summed up: as §1
Experiment [7] relates to MT4. The experiment is described as follows: In vitro anti viral activity against HIV-1(IIIb) MT-4 T-lymphoid cell culture by fixed cell immunofluorescence assay. Type of experiment: functional, Homo sapiens. Summed up: as §1
Experiment [8] relates to MT4. In words: In vitro anti viral activity against HIV-1(RUTZ) in MT-4 T-lymphoid cell culture by fixed cell immunofluorescence assay. In kind it is functional, Homo sapiens. In a few lines: as §1
Experiment [9] has as its system H9. The experiment is described as follows: In vitro anti viral activity against SIV-mac251 in H9 T-lymphoid cell culture by fixed cell immunofluorescence assay. Type of experiment: functional, Homo sapiens. In a few lines:
as §1

For experiment [10], the system named is H9. In words: In vitro anti viral activity against HIV-1(IIIb) in H9 T-lymphoid cell culture by p-24 ELISA assay. Type of experiment: functional, Homo sapiens. In a few lines:
as §1

Experiment [11] is filed under the species Homo sapiens. The experiment is described as follows: In vitro anti viral activity against HIV-1(SF162) in monocytes/macrophages by fixed cell immunofluorescence assay. In kind it is functional. Summed up:
as §1

The test system of experiment [12] is MT4. In words: In vitro anti viral activity against HIV-1(WMJ-2) in MT-4 T-lymphoid cell culture by fixed cell immunofluorescence assay. In kind it is functional, Homo sapiens. Summed up: as §1
The test system of experiment [13] is H9. The experiment is described as follows: In vitro anti viral activity against HIV-1 in human H9 T-lymphoid cell culture by p-24-ELISA assay. In kind it is functional. In a few lines:
as §1

Experiment [14] relates to MT4. The experiment is described as follows: In vitro anti viral activity against HIV-1(IIIb) MT-4 T-lymphoid cell culture by p-24-ELISA assay. Type of experiment: functional, Homo sapiens. In a few lines: as §1
Experiment [15] deals with H9. The experiment is described as follows: In vitro anti viral activity against SIV(mne) in H9 T-lymphoid cell culture by fixed cell immunofluorescence assay. In kind it is functional, Homo sapiens. In a few lines:
as §1

For experiment [16], the system named is H9. The experiment is described as follows: In vitro anti viral activity against HIV-1(IIIb) in H9 T-lymphoid cell culture by fixed cell immunofluorescence assay. In kind it is functional, Homo sapiens. Summed up: as §1
The target in experiment [17] is T1, Human immunodeficiency virus type 1 protease. Described as §2. Type of experiment: functional.
The subject of experiment [18] is MT4. The experiment is described as follows: In vitro anti viral activity against HIV-1(RF) in MT-4 T-lymphoid cell culture by fixed cell immunofluorescence assay. Type of experiment: functional, Homo sapiens. Summed up: as §1
Experiment [19] deals with MT4. The experiment is described as follows: In vitro anti viral activity against HIV-1(IIIB) in MT-4 T-lymphoid cell culture by p-24-ELISA assay. In kind it is functional, Homo sapiens. In a few lines:
as §1

Some results are limits rather than exact numbers.

Turning to `CC(C)(C)OC(=O)N[C@@H](Cc1ccc(OCCN2CCOCC2)cc1)[C@@H](O)C[C@@H](Cc1ccccc1)C(=O)NC1c2ccccc2C[C@H]1O` (some centres undefined), in [1], the I/C came to 0.011. In addition, the CIC in experiment [2] came to 50 nM. For the same compound, the IC50 (commonly the concentration at which inhibition is half-maximal) in experiment [3] came out at 0.55 nM.
Taken in the same sequence, the figures for `CC(C)(C)OC(=O)N[C@@H](Cc1ccccc1)[C@@H](O)C[C@@H](Cc1ccc(OCCN2CCSCC2)cc1)C(=O)NC1c2ccccc2C[C@H]1O` (some centres undefined) were 0.0094, 50 nM and 0.47 nM.
On to `CC(C)(C)OC(=O)N[C@@H](Cc1ccccc1)[C@@H](O)C[C@@H](Cc1ccc(OCCN2CCOCC2)cc1)C(=O)N[C@H]1c2ccccc2C[C@H]1O`, for which the CIC is on record as 25 nM in [4]; 0.78 nM in experiment [5]; 25 nM in experiment [6]; 25 nM in experiment [7]; 12 nM in experiment [8]; 12 nM in [2]. Besides, the CIC in experiment [9] turned out to be 800 nM; in experiment [10], 25 nM; in [11], 50 nM; in experiment [12], 12 nM; in experiment [13], 50 nM; in experiment [14], 50 nM. For the same compound, the CIC in [15] is recorded as 200 nM; in [16] it was 12 nM; in experiment [18], 50 nM. Further, the I/C in experiment [1] was determined as 0.038. The IC50 in experiment [17] stood at 0.45 nM.
As for `CN1CCN(CCOc2ccc(C[C@H](C[C@H](O)[C@H](Cc3ccccc3)NC(=O)OC(C)(C)C)C(=O)NC3c4ccccc4C[C@H]3O)cc2)CC1` (some centres undefined), the I/C in experiment [1] is 0.002. Moreover, in experiment [13], the CIC was 100 nM. For the same compound, the IC50 in experiment [3] was found to be 0.2 nM.
Taken in the same sequence, the figures for `CC(C)(C)OC(=O)N[C@@H](Cc1ccccc1)[C@@H](O)C[C@@H](Cc1ccc(OCCO)cc1)C(=O)NC1c2ccccc2C[C@H]1O` (some centres undefined) were 0.0018, 50 nM and 0.09 nM.
For `CC(C)(C)OC(=O)N[C@@H](Cc1ccccc1)[C@@H](O)C[C@@H](Cc1ccc(OCC[N+]2([O-])CCOCC2)cc1)C(=O)NC1c2ccccc2C[C@H]1O` (some centres undefined) the same measures were 0.002, 100 nM and 0.2 nM.
In the case of `CC(C)(C)OC(=O)N[C@@H](Cc1ccccc1)[C@@H](O)C[C@@H](Cc1ccc(OCC(=O)N2CCOCC2)cc1)C(=O)NC1c2ccccc2C[C@H]1O` (some centres undefined), the I/C in [1] amounted to 0.004. Further, the CIC in experiment [13] was found to be 50 nM. In experiment [3], this compound yielded an IC50 of 0.2 nM.
As to `CC(C)(C)OC(=O)N[C@@H](Cc1ccccc1)[C@@H](O)C[C@@H](Cc1ccc(OCCCN2CCOCC2)cc1)C(=O)NC1c2ccccc2C[C@H]1O` (some centres undefined), the I/C in [1] amounted to 0.01. The CIC in experiment [2] is given as 200 nM. This compound showed an IC50 in experiment [3] of 2 nM.
Consider `CC(C)(C)OC(=O)N[C@@H](Cc1ccccc1)[C@@H](O)C[C@@H](Cc1ccc(OCCN2CCS(=O)(=O)CC2)cc1)C(=O)NC1c2ccccc2C[C@H]1O` (some centres undefined), for which, in experiment [1], the I/C was found to be 0.0008. The compound further displayed a CIC in experiment [13] of 100 nM. Also, the IC50 in experiment [3] stood at 0.08 nM.
Consider `CC(C)(C)OC(=O)N[C@@H](Cc1ccc(O)cc1)[C@@H](O)C[C@@H](Cc1ccccc1)C(=O)NC1c2ccccc2C[C@H]1O` (some centres undefined), for which, in experiment [1], the I/C was 0.007. In addition, the CIC in [2] came out at 50 nM; in [13], 25 nM. Further, the midpoint of inhibition in [3], the IC50, lay at 0.35 nM.
For `CC(C)(C)OC(=O)N[C@@H](Cc1ccccc1)[C@@H](O)C[C@@H](Cc1ccc(O)cc1)C(=O)N[C@H]1c2ccccc2C[C@H]1O` the same measures were 0.0032, 25 nM, 50 nM and 0.16 nM.
Regarding `Cc1cn([C@H]2C[C@H](N=[N+]=[N-])[C@@H](CO)O2)c(=O)[nH]c1=O` [ZIDOVUDINE], the CIC in experiment [19] was determined as 25 nM.
Consider `CC(C)(C)OC(=O)N[C@@H](Cc1ccccc1)[C@@H](O)C[C@@H](Cc1ccccc1)C(=O)N[C@H]1c2ccccc2C[C@H]1O`, for which, in experiment [1], the I/C is 0.0009. Further, the CIC in [2] came to 400 nM. The compound further yielded an IC50 in experiment [3] of 0.35 nM.
As to `CC(C)(C)OC(=O)N[C@@H](Cc1ccccc1)[C@@H](O)C[C@@H](Cc1ccc(OCc2ccccc2)cc1)C(=O)NC1c2ccccc2C[C@H]1O` (some centres undefined), the I/C in experiment [1] was found to be 0.0036. Moreover, the CIC in experiment [13] turned out to be 50 nM. The compound also came in with a concentration for half-maximal inhibition (IC50) in experiment [3] of 0.18 nM.
As to `CC(C)(C)OC(=O)N[C@@H](Cc1ccccc1)[C@@H](O)C[C@@H](Cc1ccc(OCCN2CC[S+]([O-])CC2)cc1)C(=O)NC1c2ccccc2C[C@H]1O` (some centres undefined), the I/C in experiment [1] was 0.00035. Besides, the CIC in experiment [2] amounted to 200 nM. For the same compound, in experiment [3], 0.07 nM corresponded to half-maximal inhibition (IC50).
For `CN(C)CCOc1ccc(C[C@H](C[C@H](O)[C@H](Cc2ccccc2)NC(=O)OC(C)(C)C)C(=O)NC2c3ccccc3C[C@H]2O)cc1` (some centres undefined) the same measures were 0.0025, 400 nM and 1 nM.
For `COCCN(CCOC)CCOc1ccc(C[C@H](C[C@H](O)[C@H](Cc2ccccc2)NC(=O)OC(C)(C)C)C(=O)NC2c3ccccc3C[C@H]2O)cc1` (some centres undefined) the same measures were 0.018, 50 nM and 0.9 nM.
Regarding `NC1N=CNc2c1ncn2[C@H]1CC[C@@H](CO)O1` (some centres undefined), the CIC in experiment [2] is reported as 25000 nM.
Consider `CC(C)(C)OC(=O)N[C@@H](Cc1ccccc1)[C@@H](O)C[C@@H](Cc1ccc(OCCN2CCCC2)cc1)C(=O)NC1c2ccccc2C[C@H]1O` (some centres undefined), for which the IC50 in experiment [3] came to 1.8 nM.
As for `CC(C)(C)OC(=O)N[C@@H](Cc1ccc(O)cc1)[C@@H](O)C[C@@H](Cc1ccc(O)cc1)C(=O)NC1c2ccccc2C[C@H]1O` (some centres undefined), in experiment [1], the I/C was found to be 0.0002. In addition, the CIC in [2] came to 780 nM. This compound gave an IC50 in experiment [3] of 0.15 nM.
With `CC(C)(C)OC(=O)N[C@@H](Cc1ccccc1)[C@@H](O)C[C@@H](Cc1ccc(OCCN2CCCCC2)cc1)C(=O)NC1c2ccccc2C[C@H]1O` (some centres undefined), the I/C in [1] is 0.004. Moreover, the CIC in experiment [2] amounted to 400 nM. Moreover, in experiment [3], the IC50 was 1.6 nM.
In the case of `CC(C)(C)OC(=O)N[C@@H](Cc1ccccc1)[C@@H](O)CC(Cc1ccc(OCC(=O)O)cc1)C(=O)NC1c2ccccc2C[C@H]1O` (some centres undefined), in experiment [1], the I/C was less than 0.0001. Further, the CIC in experiment [13] is given as greater than 400 nM. Besides, the IC50 in experiment [3] was determined as 0.04 nM.
Regarding `CC(C)(C)OC(=O)N[C@@H](Cc1ccc(OCCN2CCOCC2)cc1)[C@@H](O)C[C@@H](Cc1ccc(OCCN2CCOCC2)cc1)C(=O)NC1c2ccccc2C[C@H]1O` (some centres undefined), the I/C in [1] turned out to be 0.019. This compound also displayed a CIC in experiment [2] of 100 nM. Moreover, the midpoint of inhibition in [3], the IC50, lay at 1.9 nM.
